{"data": "Measured values from different studies", "read-out": "metabolic stability", "host": "human", "note": "Compare with care: the assays were run in different laboratories."}
{"Structure (SMILES)": "O=c1c2cc(F)c(Oc3ccc(OC(F)(F)F)cc3)cc2[nH]c2cc(Cl)cc(F)c12", "test system": "liver microsomes", "setting": "1 µM, pH 7.4", "measurement": "microsomal CLint", "value": "2.63 µL/min/mg"}
{"Structure (SMILES)": "Cc1cc(S(=O)(=O)N[C@H]2CC[C@H](CN3CCN(c4cccc(NC5CCC(=O)NC5=O)c4)CC3)CC2)ccc1Nc1ncc(C(F)(F)F)c(N2CCC[C@](C)(O)C2)n1 (stereo partly drawn)", "test system": "liver microsomes", "setting": "1 µM", "measurement": "scaled CLint", "value": "< 14 mL/min/kg"}
{"Structure (SMILES)": "COc1cc(-c2cc(C(C)=O)n3ccccc23)c(OC)cc1Cn1ccnc1", "test system": "liver microsomes", "setting": "pH 7.4", "measurement": "scaled CLint", "value": "15.6 mL/min/kg"}
{"Structure (SMILES)": "CC(C)(C)OC(=O)N1CCC(Oc2ccc3c(=O)c4c(F)cc(Cl)cc4[nH]c3c2)C1 (stereo not drawn)", "test system": "liver microsomes", "setting": "1 µM, pH 7.4", "measurement": "microsomal CLint", "value": "17.3 µL/min/mg"}
{"Structure (SMILES)": "Cc1cc(S(=O)(=O)NC2CCC(CC3CCN(c4ccc(C5CCC(=O)NC5=O)cc4)CC3)CC2)ccc1Nc1ncc(C(F)(F)F)c(N2CCC[C@](C)(O)C2)n1 (stereo partly drawn)", "test system": "liver microsomes", "setting": "1 µM", "measurement": "scaled CLint", "value": "17 mL/min/kg"}
{"Structure (SMILES)": "N[C@H](COCC(=O)N1CCC[C@H](C(=O)NCc2nc(-c3ccc(C(F)(F)F)cc3)cs2)C1)c1ccccc1", "test system": "liver microsomes", "setting": "0.5 µM", "measurement": "microsomal CLint", "value": "80 µL/min/mg"}
{"Structure (SMILES)": "C[C@H](O)c1cnc(NS(=O)(=O)c2ccc(C(F)(F)F)c(Cl)c2)nc1", "test system": "hepatocytes", "setting": "1 µM", "measurement": "hepatocyte CLint", "value": "< 3 µL/min/10⁶ cells"}
{"Structure (SMILES)": "O=c1c2ccc(OC3CCNCC3)cc2[nH]c2cc(F)cc(Cl)c12", "test system": "liver microsomes", "setting": "1 µM, pH 7.4", "measurement": "microsomal CLint", "value": "13.9 µL/min/mg"}
{"Structure (SMILES)": "NCCOCC(=O)N1CCC[C@H](C(=O)NCc2nc(-c3ccc(C(F)(F)F)cc3)cs2)C1", "test system": "hepatocytes", "setting": "0.5 µM", "measurement": "scaled CLint", "value": "< 3.4 mL/min/kg"}
{"Structure (SMILES)": "C[C@]1(O)CCCN(c2nc(Nc3ccc(S(=O)(=O)N[C@H]4CC[C@H](CN5CCN(c6ccc(C7CCC(=O)NC7=O)cc6F)CC5)CC4)cc3F)ncc2C(F)(F)F)C1 (stereo partly drawn)", "test system": "liver microsomes", "setting": "1 µM", "measurement": "scaled CLint", "value": "< 14 mL/min/kg"}
{"Structure (SMILES)": "C[C@H](O)c1ccc(NS(=O)(=O)c2ccc(OCC3CCC3)c(Cl)c2)c2nn(C)cc12", "test system": "hepatocytes", "setting": "1 µM", "measurement": "hepatocyte CLint", "value": "167 µL/min/10⁶ cells"}
{"Structure (SMILES)": "COCC(=O)N1CCC[C@H](C(=O)NCc2nc(-c3ccc(C#N)cc3)cs2)C1", "test system": "liver microsomes", "setting": "0.5 µM", "measurement": "scaled CLint", "value": "12 mL/min/kg"}
{"Structure (SMILES)": "CCCN(CCC)CCCOc1ccc2c(=O)c3c([nH]c2c1)CCCC3", "test system": "liver microsomes", "setting": "1 µM, pH 7.4", "measurement": "microsomal CLint", "value": "37.1 µL/min/mg"}
{"Structure (SMILES)": "CCOCC(=O)N1CCC[C@H](C(=O)NCc2nc(-c3ccc(C)nc3)cs2)C1", "test system": "liver microsomes", "setting": "0.5 µM", "measurement": "scaled CLint", "value": "11 mL/min/kg"}
{"Structure (SMILES)": "C[C@]1(O)CCCN(c2nc(Nc3ccc(S(=O)(=O)N[C@H]4CC[C@H](CN5CCN(c6ccc(C7CCC(=O)NC7=O)c(F)c6)CC5)CC4)cc3F)ncc2C(F)(F)F)C1 (stereo partly drawn)", "test system": "liver microsomes", "setting": "1 µM", "measurement": "scaled CLint", "value": "< 14 mL/min/kg"}
{"Structure (SMILES)": "CCOCC(=O)N1C2CCC(C(=O)NCc3nc(-c4ccc(C#N)cc4)cs3)C1CC2 (stereo not drawn)", "test system": "liver microsomes", "setting": "0.5 µM", "measurement": "microsomal CLint", "value": "42 µL/min/mg"}
{"Structure (SMILES)": "O=c1c2ccc(OCc3cccc(OC(F)(F)F)c3)cc2[nH]c2ccc(Cl)c(F)c12", "test system": "liver microsomes", "setting": "1 µM, pH 7.4", "measurement": "microsomal CLint", "value": "1.24 µL/min/mg"}
{"Structure (SMILES)": "COCC(=O)N1CCC[C@H](C(=O)NCc2nc(-c3ccccc3)cs2)C1", "test system": "liver microsomes", "setting": "0.5 µM", "measurement": "microsomal CLint", "value": "< 7 µL/min/mg"}
{"Structure (SMILES)": "CCCN(CCC)CCNc1ccc2c(=O)c3c([nH]c2c1)CCCC3", "test system": "liver microsomes", "setting": "1 µM, pH 7.4", "measurement": "microsomal CLint", "value": "21.4 µL/min/mg"}
{"Structure (SMILES)": "Cc1cc(S(=O)(=O)NC2CC(N3CCN(CC4CCN(c5ccc(NC6CCC(=O)NC6=O)cc5C)CC4)CC3)C2)ccc1Nc1ncc(C(F)(F)F)c(N2CCC[C@](C)(O)C2)n1 (stereo partly drawn)", "test system": "liver microsomes", "setting": "1 µM", "measurement": "scaled CLint", "value": "15 mL/min/kg"}
{"Structure (SMILES)": "CC(C)(N)COCC(=O)N1CCC[C@H](C(=O)NCc2nc(-c3ccc(C(F)(F)F)cc3)cs2)C1", "test system": "liver microsomes", "setting": "0.5 µM", "measurement": "microsomal CLint", "value": "< 3 µL/min/mg"}
{"Structure (SMILES)": "Cc1cc(S(=O)(=O)N[C@]2(C)C[C@H](N3CCN(CC4CCN(c5ccc6c(c5F)n(C)c(=O)n6C5CCC(=O)NC5=O)CC4)CC3)C2)ccc1Nc1ncc(C(F)(F)F)c(N2CCC[C@](C)(O)C2)n1 (stereo partly drawn)", "test system": "liver microsomes", "setting": "1 µM", "measurement": "scaled CLint", "value": "251 mL/min/kg"}
{"Structure (SMILES)": "CCN(CC)CCOc1ccc2c(=O)c3c([nH]c2c1)CCCC3", "test system": "liver microsomes", "setting": "1 µM, pH 7.4", "measurement": "microsomal CLint", "value": "6.65 µL/min/mg"}
{"Structure (SMILES)": "CNS(=O)(=O)c1ccc(Nc2ncc(C(F)(F)F)c(N3CCC(C)(O)CC3)n2)c(C)c1", "test system": "liver microsomes", "setting": "1 µM", "measurement": "scaled CLint", "value": "48 mL/min/kg"}
{"Structure (SMILES)": "O=c1c2c([nH]c3cc(Oc4cccc(OC(F)(F)F)c4)ccc13)CCCC2", "test system": "liver microsomes", "setting": "1 µM, pH 7.4", "measurement": "microsomal CLint", "value": "1.66 µL/min/mg"}
{"Structure (SMILES)": "COCC(=O)N1CCC[C@H](C(=O)NCc2nc(-c3ccc(F)cc3)cs2)C1", "test system": "liver microsomes", "setting": "0.5 µM", "measurement": "microsomal CLint", "value": "14 µL/min/mg"}
{"Structure (SMILES)": "CNS(=O)(=O)c1ccc(Nc2ncc(C(F)(F)F)c([C@H]3CC[C@@](C)(O)CC3)n2)c(C)c1", "test system": "liver microsomes", "setting": "1 µM", "measurement": "scaled CLint", "value": "< 14 mL/min/kg"}
